Data from PubChem BioAssay.
The source made the active and inactive calls.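 Rule for the calls, unless noted: active = duplicate-averaged activation above buffer control mean plus 5 SD of those controls; inactive = the rest.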

How the values were obtained:
[1] = thallium flux activation in parental CHO cells, counter-screen for KCNQ1 potentiator project (AID 493006); settings: parental CHO-K1 cells, FluxOR thallium flux, at 10 µM; hits give high values;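 for activation: fluorescence ratio of max minus min over baseline after K+ and Tl+ depolarization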
How it was run: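 Material: untransfected host CHO-K1 cells with FluxOR thallium dye. Timing: overnight 37 °C plating, 90 min RT dye, 20 min compound. Detection: kinetic FluxOR fluorescence, 10 s baseline, 110 s after stimulus. Read-out basis: max-minus-min fluorescence over baseline, percent of buffer-to-R-L3 span. Replicates: duplicate wells per compound, percent values averaged.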

[2] = target: Potassium voltage-gated channel subfamily KQT member 1 (Homo sapiens) (UniProt P51787); assay: KCNQ1 potassium channel potentiators, confirmation, FluxOR thallium flux, CHO cells, duplicates (AID 493007;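 active = potentiation averaged over duplicate wells exceeding buffer-only control mean by more than 3 SD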;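 for outcome: cells depolarized by a potassium plus thallium sulfate stimulus after compound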); settings: KCNQ1 cell line, FluxOR thallium flux fluorescence, at 10 µM; hits give high values, % of reference activator effect, buffer zero
How it was run: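 Test system – KCNQ1-expressing CHO cell line · Incubation – FluxOR dye loading 90 min, compound exposure 20 min, room temperature · Detection – FluxOR Tl+ flux fluorescence, 10 s baseline plus 110 s recording · Controls – buffer-only wells as 0% and R-L3 activator as 100%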

[3] = target: Potassium voltage-gated channel subfamily KQT member 2 (Rattus norvegicus) (UniProt O88943); assay: rat KCNQ2 channel potentiation, selectivity assay for KCNQ1 potentiator project, KCNQ2-CHO-K1 cells (AID 493009;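 active = mean duplicate potentiation above the buffer control mean plus 5 SD of buffer wells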;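 note: assay conditions were tuned for KCNQ1 rather than KCNQ2 modulators; signal is max minus min fluorescence divided by baseline after thallium stimulus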); settings: FluxOR thallium flux fluorescence, at 10 µM; hits give high values, scaled: buffer 0, activator control 100
[4] = target: Potassium voltage-gated channel subfamily KQT member 1 (Homo sapiens) (UniProt P51787); assay: KCNQ1 channel current potentiators, confirmation, orthogonal assay for KCNQ1 potentiator project, IonWorks patch clamp, KCNQ1-CHO cells (AID 493184;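 active = current rise at least 3 SD above the untreated control mean in each of two repeat wells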); settings: automated patch clamp current, at 10 µM; hits give high values
How it was run: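 Read-out: Percent current increase versus pre-compound level | Assay system: CHO cells carrying KCNQ1 | Measured by: Automated perforated-patch electrophysiology | Medium: External bath solution at pH 7.4 | Dosing: One dose, 10 µM final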

Chain of Potassium voltage-gated channel subfamily KQT member 2 (Rattus norvegicus) (O88943 whole entry, looked up): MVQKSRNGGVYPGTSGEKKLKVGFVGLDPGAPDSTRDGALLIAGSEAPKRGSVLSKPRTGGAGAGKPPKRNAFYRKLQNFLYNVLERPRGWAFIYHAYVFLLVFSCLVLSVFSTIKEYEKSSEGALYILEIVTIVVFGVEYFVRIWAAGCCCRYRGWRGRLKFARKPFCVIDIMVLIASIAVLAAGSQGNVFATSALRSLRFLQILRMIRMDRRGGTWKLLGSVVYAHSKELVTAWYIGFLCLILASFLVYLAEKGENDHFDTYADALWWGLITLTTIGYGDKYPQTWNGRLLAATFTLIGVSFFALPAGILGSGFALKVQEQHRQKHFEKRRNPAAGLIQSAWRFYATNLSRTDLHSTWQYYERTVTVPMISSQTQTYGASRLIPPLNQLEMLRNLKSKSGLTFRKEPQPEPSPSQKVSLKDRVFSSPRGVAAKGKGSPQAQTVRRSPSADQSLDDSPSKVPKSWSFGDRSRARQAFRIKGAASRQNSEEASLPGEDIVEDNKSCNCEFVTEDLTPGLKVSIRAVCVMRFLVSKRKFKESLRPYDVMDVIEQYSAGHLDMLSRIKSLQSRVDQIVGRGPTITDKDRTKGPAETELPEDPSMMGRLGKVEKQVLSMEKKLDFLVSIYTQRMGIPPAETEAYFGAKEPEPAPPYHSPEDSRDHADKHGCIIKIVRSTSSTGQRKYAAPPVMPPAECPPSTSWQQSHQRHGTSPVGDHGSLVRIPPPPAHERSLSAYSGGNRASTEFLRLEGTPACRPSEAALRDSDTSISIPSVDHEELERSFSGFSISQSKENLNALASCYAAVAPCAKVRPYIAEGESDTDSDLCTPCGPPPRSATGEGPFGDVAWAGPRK
Chain of Potassium voltage-gated channel subfamily KQT member 1 (Homo sapiens) (P51787 whole entry, looked up): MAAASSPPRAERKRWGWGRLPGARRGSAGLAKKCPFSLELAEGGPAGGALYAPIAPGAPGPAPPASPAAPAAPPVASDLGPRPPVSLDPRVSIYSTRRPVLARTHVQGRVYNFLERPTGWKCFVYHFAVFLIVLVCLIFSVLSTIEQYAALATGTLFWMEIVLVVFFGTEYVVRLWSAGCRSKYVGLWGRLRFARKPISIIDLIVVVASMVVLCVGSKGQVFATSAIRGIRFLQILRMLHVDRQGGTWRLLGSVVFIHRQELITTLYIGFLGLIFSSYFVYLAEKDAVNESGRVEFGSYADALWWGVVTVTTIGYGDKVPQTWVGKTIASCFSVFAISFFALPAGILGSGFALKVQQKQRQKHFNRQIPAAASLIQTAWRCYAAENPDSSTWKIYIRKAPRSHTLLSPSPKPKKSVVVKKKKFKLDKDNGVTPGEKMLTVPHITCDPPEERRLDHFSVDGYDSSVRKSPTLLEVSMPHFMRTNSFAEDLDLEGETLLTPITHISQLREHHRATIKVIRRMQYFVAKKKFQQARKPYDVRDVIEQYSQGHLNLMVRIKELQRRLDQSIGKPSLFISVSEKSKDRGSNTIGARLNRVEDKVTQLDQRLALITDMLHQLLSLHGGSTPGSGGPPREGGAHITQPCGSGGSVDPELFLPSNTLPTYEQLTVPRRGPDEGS

Row | Structure (SMILES) | outcome [1] | outcome [2] | outcome [3] | outcome [4] | activation [1] | potentiation [2] | potentiation [3]
1 | Cc1cc(C)cc(NC(=O)C(Sc2ncnc3ccccc23)c2ccccc2)c1 (stereo unspecified) | inactive | inactive | inactive | inactive |  |  | 
2 | NS(=O)(=O)c1ccc(CCNC(=O)COC(=O)c2cc([N+](=O)[O-])ccc2N2CCOCC2)cc1 | inactive | inactive | inactive | inactive |  |  | 
3 | CCOC(=O)c1sc2nc(Cc3ccc(Cl)cc3)[nH]c(=S)c2c1C |  |  |  | inactive | 302% (active) | 144% (active) | 362% (active)
4 | O=C(CCN1CCCCCC1)Nc1ccc(F)cc1 | inactive | inactive | inactive | inactive |  |  | 
5 | S=c1[nH]c(-c2ccccc2)cn1/N=C/c1cccc2ccccc12 |  |  |  | inactive | 174% (active) | 65.5% (active) | 184% (active)
6 | O=C(CNCC1CCCCC1)Nc1ccc(OC(F)(F)F)cc1 | inactive | inactive | inactive | inactive |  |  | 
7 | Cc1ccc(C(=O)Nc2nnn(C)n2)cc1 | inactive | inactive | inactive | inactive |  |  | 
8 | CCOC(=O)/C(=C\c1cccnc1)C(=O)c1cc(C(C)=O)c(Nc2ccccc2)s1 | inactive | inactive | inactive | inactive |  |  | 
9 | CCCCCCCCCCCCC/C=C/[C@@H](O)[C@@H](N)CO |  |  |  | inactive | 406% (active) | 218% (active) | 414% (active)
10 | CC(C)c1ccc(C(=O)NC2=NCCS2)cc1 | inactive | inactive | inactive | inactive |  |  | 
11 | Cc1cccc(C(=O)NNC(=O)C(=O)NC(C)(C)C)c1 |  |  |  | inactive | 159% (active) | 30.5% (active) | 146% (active)
12 | CCOCCc1c(O)nc(SC)[nH]c1=O | inactive | inactive | inactive | inactive |  |  | 
13 | CCc1ccc(/C=C/C(=O)C2C(=O)c3ccccc3C2=O)cc1 |  |  |  | inactive | 284% (active) | 118% (active) | 297% (active)
14 | CCOC(=O)c1c(NS(=O)(=O)c2cccc(OC)c2)sc2c1CCC2 | inactive |  | inactive | inactive |  | 59% (active) | 
15 | C=CCOc1ccc(/C=C2\SC(=S)N(NS(=O)(=O)c3ccc(C)cc3)C2=O)cc1 |  |  |  | inactive | 447% (active) | 444% (active) | 852% (active)
16 | CCOC(=O)CN1C(=O)N(CC)C(C)=C(C(=O)OC)[C@@H]1c1ccccc1 | inactive | inactive | inactive | inactive |  |  | 
17 | Cc1cc(OCC(=O)NNC(=O)c2cnccn2)cc(C)c1Cl |  |  |  | inactive | 200% (active) | 22% (active) | 279% (active)
18 | Cc1cc(Br)ccc1OCC(=O)NNC(=O)c1cnccn1 | inactive | inactive | inactive | inactive |  |  | 
19 | CCOCC(=O)Nc1ccc2c(c1)N(S(=O)(=O)c1cccs1)CCC2 | inactive | inactive | inactive | inactive |  |  | 
20 | Cc1ccc(-c2ccnc(=S)[nH]2)cc1 | inactive | inactive | inactive | inactive |  |  | 
21 | COc1ccc(C(=O)NC(=S)NNC(=O)c2ccc3ccccc3n2)cc1 | inactive |  |  | inactive |  | 26% (active) | 160% (active)
22 | COC(=O)C1=NN(C(=O)c2ccc(Cl)cc2)C(O)(c2ccccc2)C1 (stereo unspecified) |  |  |  | inactive | 426% (active) | 150% (active) | 392% (active)
23 | CCCS(=O)(=O)c1c(S(=O)(=O)CCC)c2c(C(N)=O)cccn2c1C(=O)c1ccc(F)cc1 | inactive | inactive | inactive | inactive |  |  | 
24 | O=C1OC(c2ccc(F)cc2)=N/C1=C\c1ccc(Br)o1 |  |  |  | inactive | 228% (active) | 80.5% (active) | 266% (active)
25 | c1ccc2c(c1)CSc1sccc1C2=C1CCNCC1 | inactive | inactive | inactive | inactive |  |  | 
26 | Cc1ccc(C(=O)CC(=O)COc2ccc(Cl)cc2C)cc1 | inactive |  |  | inactive |  | 180% (active) | 209% (active)
27 | CCCCN(CCCC)C(=S)NC(=O)C(C)(C)C | inactive | inactive | inactive | inactive |  |  | 
28 | Cc1ccc(/C=C/C(=O)c2ccccc(=O)c2O)cc1C |  |  |  | inactive | 174% (active) | 56.5% (active) | 276% (active)
29 | COc1ccc(C)cc1NC(=O)C(=O)NNC(=O)c1ccco1 |  |  |  | inactive | 377% (active) | 109% (active) | 363% (active)
